Test results from ChEMBL document CHEMBL1132292, “Potentiation of cADPR-induced Ca(2+)-release by methylxanthine analogues” (1999).

What was measured:
[1] = tested on: Lytechinus pictus; assay: Calcium release in sea urchin egg homogenate at 2 mM as percent of 1 mM caffeine effect
[2] = tested on: Lytechinus pictus; assay: Percent of 1 mM Caffeine effect to release [Ca2+] at 1 mM in sea urchin egg homogenate
[3] = compound was screened for their ability to potentiate [Ca2+] release induced by cADRP(an endogenous modulator of ryanodine receptor) in sea urchin egg homogenates at a concentration 1 mM; format: functional, tissue-based
Summary of the method: (§1)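 Lytechinus pictus egg homogenate (2.5%, from 50% stocks) in Glu-IM (pH 7.2, Hepes). It was Ca2+-loaded for 3 h at room temperature with 0.5 mM ATP, creatine kinase/phosphocreatine, oligomycin, antimycin, azide and 3 μM fluo-3. Fluo-3 fluorescence (ex 490/em 535 nm) was read at 17 °C. Methylxanthine was added 1 min before a slightly releasing cADPR concentration chosen from each experiment's cADPR concentration–response curve. Caffeine was run daily as standard.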

[4] = Calcium release at 2 mM as percent of 1 mM caffeine effect
[5] = Compound was screened for their ability to potentiate [Ca2+] release induced by cADRP(an endogenous modulator of ryanodine receptor) in sea urchin egg homogenates at a concentration of 2 mM; format: functional, tissue-based
Summary of the method: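 Lytechinus pictus egg homogenate (2.5%, from 50% stocks), Ca2+-loaded 3 h at room temperature in Glu-IM (pH 7.2) with 0.5 mM ATP, phosphocreatine/creatine phosphokinase, oligomycin, antimycin, azide and 3 μM fluo-3. Fluo-3 fluorescence (ex 490/em 535 nm) read at 17 °C. Methylxanthine at 2 mM added 1 min before a daily-chosen, slightly active cADPR concentration. Caffeine run daily as standard.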

[6] = compound was screened for their ability to potentiate [Ca2+] release induced by cADRP(an endogenous modulator of ryanodine receptor) in sea urchin egg homogenates at a concentration 2 mM; format: functional, tissue-based
Summary of the method: as §1

Structure (SMILES) | Activity [1] [%] | also measured
CC(=O)CCCCCn1cnc2c1c(=O)n(C)c(=O)n2C | 107 | 
CC(=O)CCCn1c(=O)c2c(ncn2C)n(C)c1=O | 37 | 
Cn1c(=O)c2c(ncn2CCCCCCCCCCO)n(C)c1=O |  | Activity [2]: 113%
Cn1c(=O)c2c(ncn2C)n(C)c1=O [CAFFEINE] |  | Potentiation [3]: 100%; Activity [4]: 100%
Cn1c(=O)c2c(ncn2CCO)n(C)c1=O [ETOFYLLINE] | 43 | 
C#CCn1c(=O)c2c(ncn2CCCCCCC(C)=O)n(C)c1=O |  | Activity [2]: 98%
CC(=O)Cn1c(=O)c2c(ncn2C)n(C)c1=O | 43 | 
C=CCn1cnc2c1c(=O)n(C)c(=O)n2C | 100 | 
C#CCn1c(=O)c2c(ncn2CCCC(C)=O)n(C)c1=O | 81 | 
CC(O)Cn1cnc2c1c(=O)n(C)c(=O)n2C (stereo not drawn) [PROXYPHYLLINE] | 47 | 
CC(=O)CCCn1cnc2c1c(=O)n(C)c(=O)n2C | 60 | 
O=c1[nH]c(=O)c2nc[nH]c2[nH]1 |  | Potentiation [5]: 41%
Cn1c(=O)c2c(ncn2CCCCCCO)n(C)c1=O |  | Activity [2]: 97%
CC(=O)CCn1c(=O)c2c(ncn2C)n(C)c1=O | 46 | 
CC(=O)CCCCCCn1c(=O)c2c(ncn2C)n(C)c1=O | 76 | 
CC(O)CCCCCCn1cnc2c1c(=O)n(C)c(=O)n2C (stereo not drawn) |  | Activity [2]: 98%
CC(=O)CCCCn1cnc2c1c(=O)n(C)c(=O)n2C [LOMIFYLLINE] | 65 | 
Cn1cnc2c1c(=O)n(CCCCCC(=O)O)c(=O)n2C |  | Activity [2]: 61%
CC(=O)CCn1cnc2c1c(=O)n(C)c(=O)n2C | 97 | 
CC(O)Cn1c(=O)c2c(ncn2C)n(C)c1=O (stereo not drawn) [PROTHEOBROMINE] | 83 | 
CC(=O)CCCCCCn1cnc2c1c(=O)n(C)c(=O)n2C | 112 | 

Structure (SMILES) | Activity [1] [%] | also measured
Cn1c(=O)c2c(ncn2CCCCCC(=O)O)n(C)c1=O |  | Activity [2]: 9.4%
CC(O)CCCCCn1cnc2c1c(=O)n(C)c(=O)n2C (stereo not drawn) | 105 | 
CC(O)CCCCCn1c(=O)c2c(ncn2C)n(C)c1=O (stereo not drawn) | 54 | 
CC(=O)CCCCCn1c(=O)c2c(ncn2CCCCCC(C)=O)n(C)c1=O | 54 | 
CC(=O)Cn1cnc2c1c(=O)n(C)c(=O)n2C | 65 | 
Cn1c(=O)c2[nH]cnc2n(C)c1=O |  | Potentiation [5]: 95.3%
CCOC(=O)CCCCCn1c(=O)c2c(ncn2C)n(C)c1=O |  | Activity [2]: 103%
Cn1c(=O)c2ncn(C)c2n(C)c1=O |  | Potentiation [6]: 28.7%
CC(=O)CCCCCn1c(=O)c2c(ncn2CCCC(C)=O)n(C)c1=O | 38 | 
CC(O)CCCn1c(=O)c2c(ncn2C)n(C)c1=O (stereo not drawn) | 59 | 
CC(=O)CCCn1cnc2c1c(=O)n(CC(C)=O)c(=O)n2C | 6.7 | 
CCOC(=O)CCCCCn1cnc2c1c(=O)n(C)c(=O)n2C |  | Activity [2]: 145%
CC(O)CCCn1cnc2c1c(=O)n(C)c(=O)n2C (stereo not drawn) | 82 | 
Cn1c(=O)c2c(ncn2CCCCCc2ccccc2)n(C)c1=O | 70 | 
CCOC(=O)Cn1cnc2c1c(=O)n(C)c(=O)n2C |  | Activity [2]: 87%
CC(=O)CCCCCCCCn1cnc2c1c(=O)n(C)c(=O)n2C |  | Activity [2]: 62%
CC(=O)Cn1c(=O)c2c(ncn2CC(C)=O)n(C)c1=O | 17 | 
Cn1c(=O)c2c(ncn2CCCCO)n(C)c1=O | 81 | 
Cn1c(=O)c2nc[nH]c2n(C)c1=O.O [THEOPHYLLINE] | 106 | 
Cn1c(=O)c2c(ncn2CC(=O)O)n(C)c1=O [ACEFYLLINE] |  | Activity [2]: 1.4%
CC(=O)CCCCCn1c(=O)c2c(ncn2C)n(C)c1=O | 96 | 
